Results on four compounds are retold here after ChEMBL document CHEMBL1123247, “Nucleoside conjugates. 7. Synthesis and antitumor activity of 1-beta-D-arabinofuranosylcytosine conjugates of ether lipids” (J Med Chem, 1986).

Where only a bound is given, the exact number is not on record here.

The test system of test [1] is L1210. Description: Antitumor activity was determined against the ip implanted L1210 leukemia in mice by range in survival days at 300 mg/kg (treatment of 1qd schedule) dosage; Range is 14->45. The format is functional, Mus musculus. The settings on record: route intraperitoneal. An outline of the steps: (§1)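 DBA/2J mice, 23-28 g, in groups of 6, were inoculated ip with 1×10^6 L1210 cells on day 0. Dosing was ip starting 24 h later on the stated daily schedules. Conjugates were given as sonicated solutions and reference prodrugs as suspensions in 0.9% NaCl with 0.5% Tween-80. Mice were observed daily until death or 45 days. Median survival T/C was calculated from survivors per NCI protocols.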

Test [2] has as its system L1210. Description: Antitumor activity against ic implanted L1210 lymphoid leukemia in mice expressed as active dose range (1 qd treatment schedule) required to produce increase in life span by >25% was determined; Range is 200-400. In kind it is functional, Mus musculus. In short, it runs like this: (§2)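 DBA/2J mice, groups of 6 (26-32 g), got 1 × 10^5 L1210 cells ic on day 0. Dosing was ip starting 24 h later, as a sonicated solution or suspension in 0.9% NaCl with 0.5% Tween-80, over a wide dose range. Mice were followed daily until death. Median survival T/C was taken from survivors per NCI protocols, and ILS = (T/C − 1) × 100. Active range means doses giving ILS ≥25%; optimal dose means greatest ILS.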

The test system of test [3] is L1210. Description: Antitumor activity was determined against the ic implanted L1210 lymphoid leukemia in mice by percent increase in life span at 300 mg/kg (1 qd treatment schedule) dosage. In kind it is functional, Mus musculus. An outline of the steps: as §2
Test [4] deals with L1210. Description: Antitumor activity was determined against the ip implanted L1210 leukemia in mice by percent increase in life span at 40 mg/kg (treatment of 1-5qd schedule) dosage. In kind it is functional, Mus musculus. The settings on record: route intraperitoneal. In short, it runs like this:
(§3)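 DBA/2J mice in groups of 6 (wt 23-28 g) were inoculated ip with 1×10^6 L1210 cells on day 0. Dosing was ip from 24 h, in 0.9% NaCl with 0.5% Tween-80 (conjugates sonicated), across a range of doses. Mice were observed daily until death or 45 days. Median T/C was computed from survivors per NCI protocols, and ILS = (T/C − 1)×100.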

For test [5], the system named is P388. Description: Antitumor activity was determined against the ip implanted P388 leukemia in mice by range in survival days at 500 mg/kg (1 qd treatment schedule) dosage; Range is 35->45. The settings on record: route intraperitoneal.
Test [6] deals with L1210. Description: Antitumor activity was determined against the ip implanted L1210 leukemia in mice by percent median survival rate (treated/control) at 400 mg/kg (treatment of 1qd schedule) dosage; 27.5/7.0. The settings on record: route intraperitoneal. In kind it is functional, Mus musculus. In short, it runs like this: as §1
Test [7] relates to L1210. Description: Antitumor activity was determined against the ip implanted L1210 leukemia in mice by range in survival days at 80 mg/kg (treatment of 1-5qd schedule) dosage; Range is 21-30. The format is functional, Mus musculus. The settings on record: route intraperitoneal. An outline of the steps: as §1
Test [8] relates to L1210. Description: Antitumor activity was determined against the ic implanted L1210 lymphoid leukemia in mice by range in survival days at 100 mg/kg (treatment of 1-5qd schedule) dosage; Range is 21-24. The format is functional, Mus musculus.
Test [9] has as its system P388. The test is described as follows: Antitumor activity was determined against the ip implanted P388 leukemia in mice by percent increase in life span at 300 mg/kg (treatment of 1qd schedule) dosage. The settings on record: route intraperitoneal.
For test [10], the system named is L1210. The test is described as follows: Antitumor activity was determined against the ic implanted L1210 lymphoid leukemia in mice by median survival time at 167 mg/kg (treatment of 1, 5, 9qd schedule) dosage; 21.0/7.0.
For test [11], the system named is L1210. Description: Antitumor activity was determined against the ip implanted L1210 leukemia in mice by range in survival days at 400 mg/kg (treatment of 1qd schedule) dosage; Range is 15-29. The format is functional, Mus musculus. The settings on record: route intraperitoneal. An outline of the steps:
as §1

The test system of test [12] is L1210. Description: Antitumor activity against ip implanted L1210 leukemia in mice expressed as active dose range (1 qd treatment schedule) required to produce increase in life span by >25% was determined; Range is 300-500. The format is functional, Mus musculus. An outline of the steps:
(§4)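 DBA/2J mice, groups of 6 (23-28 g), were inoculated ip with 1 × 10^6 L1210 cells on day 0. Dosing was ip from 24 h, in 0.9% NaCl with 0.5% Tween-80 (sonicated solution or suspension). Mice were observed daily until death or day 45. Median survival T/C followed NCI protocols, and ILS = (T/C − 1) × 100. Active range means doses giving ILS ≥25%; optimal dose means greatest ILS.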

Test [13] relates to L1210. The test is described as follows: Antitumor activity was determined against the ip implanted L1210 leukemia in mice by 45-day survivors in mice at 100 mg/kg (treatment of 1-5qd schedule) dosage. The settings on record: route intraperitoneal. The format is functional, Mus musculus. An outline of the steps:
as §3

For test [14], the system named is P388. The test is described as follows: Antitumor activity was determined against the ip implanted P388 leukemia in mice by percent median survival rate (treated/control) at 500 mg/kg (treatment of 1qd schedule) dosage; >45.0/11.0. The format is functional, Mus musculus. The settings on record: route intraperitoneal.
Test [15] deals with P388. The test is described as follows: Antitumor activity was determined against the ip implanted P388 leukemia in mice by range in survival days at 67 mg/kg (treatment of 1,5,9qd schedule) dosage; Range is 21-31. The format is functional, Mus musculus. The settings on record: route intraperitoneal.
Test [16] has as its system P388. Description: Antitumor activity was determined against the ip implanted P388 leukemia in mice by change in […] at 67 mg/kg (treatment of 1,5,9qd schedule) dosage. In kind it is functional, Mus musculus. The settings on record: route intraperitoneal. An outline of the steps: (§5)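 P388 leukemia, 1×10^6 cells implanted ip on day 0 into DBA/2J mice, groups of 6 (wt 23-33 g). Dosing ip started 24 h post-inoculation, vehicle 0.9% NaCl containing 0.5% Tween-80. Animals were observed daily until death or 45 days. Outputs were weight change, median survival T/C from survivors per NCI protocols, and %ILS = (T/C − 1) × 100.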

Test [17] deals with L1210. Description: Antitumor activity against the ic implanted L1210 lymphoid leukemia in mice expressed as optimal dose (1-9qd treatment schedule) required to produce greatest increase in life span was determined. In kind it is functional, Mus musculus. An outline of the steps:
as §2

Test [18] relates to L1210. Description: Antitumor activity was determined against the ic implanted L1210 lymphoid leukemia in mice by range in survival days at 100 mg/kg (treatment of 1-9qd schedule) dosage; Range is 11-18. In kind it is functional, Mus musculus.
For test [19], the system named is L1210. The test is described as follows: Antitumor activity against ip implanted L1210 leukemia in mice expressed as active dose range (1-5qd treatment schedule) required to produce increase in life span by >25% was determined; Range is 5-350. The format is functional, Mus musculus. An outline of the steps:
as §4

Test [20] relates to Non-small cell lung cancer cell line. The test is described as follows: Compound was tested for the inhibition of non- small cell lung cancer. The format is functional, cell-based. The settings on record: Homo sapiens. In short, it runs like this:
(§6)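 Human leukemia and solid tumor cells in culture were exposed to compound for 48 h. Viability was scored by trypan blue dye exclusion. IC50 (50% inhibition) was estimated from response curves of three separate experiments.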

Test [21] deals with P388. The test is described as follows: Antitumor activity was determined against the ip implanted P388 leukemia in mice by change in […] at 200 mg/kg (treatment of 1-5qd schedule) dosage. In kind it is functional, Mus musculus. The settings on record: route intraperitoneal. In short, it runs like this: as §5
The subject of test [22] is Small cell lung cancer cell line. Description: Compound was tested for the inhibition of small cell lung cancer. The format is functional, cell-based. The settings on record: Homo sapiens. In short, it runs like this:
as §6

Test [23] concerns L1210. The test is described as follows: Antitumor activity was determined against the ic implanted L1210 lymphoid leukemia in mice by median survival time at 300 mg/kg (treatment of 1-5qd schedule) dosage; 16.0/7.0.

Turning to `CCCCCCCCCCCCCCCC(=O)OC[C@H](COP(=O)(O)OP(=O)(O)OC[C@H]1O[C@@H](n2ccc(N)nc2=O)[C@@H](O)[C@@H]1O)OC(=O)CCCCCCCCCCCCCCC`, the Range worked out at 14 in the test on L1210 [1] and 35 with P388 [5]. For the same compound, in the test with L1210 [2], the Active dose range was determined as 200 mg/kg/day. The values for the ILS with L1210 [3] and in the test on L1210 [4] were 200 and 275, respectively.
Take `CCCCCCCCCCCCCCCCOCC(COP(=O)(O)OP(=O)(O)OC[C@H]1O[C@@H](n2ccc(N)nc2=O)[C@@H](O)[C@@H]1O)OC(=O)CCCCCCCCCCCCCCC` (mixture of isomers): the T/C (as a rule, the ratio of treated to control) with L1210 [6] is listed as 27.5%. For the same compound, the Range in the test with L1210 [7] and in the test with L1210 [8] was 21 each time. The ILS in the test on P388 [9] is reported as over 309. This compound also had a median survival time in the test with L1210 [10] of 21 days.
On to `CCCCCCCCCCCCCCCCCCOCC(COP(=O)(O)OP(=O)(O)OC[C@H]1O[C@@H](n2ccc(N)nc2=O)[C@@H](O)[C@@H]1O)OC(=O)CCCCCCCCCCCCCCC` (mixture of isomers), for which the figures for the Range in the test with L1210 [11] and with P388 [15] were 15 and 21, respectively. In the test with L1210 [12], this compound yielded an Active dose range of 300 mg/kg/day. Also, the Survivors in the test with L1210 [13] is 0. For the same compound, the T/C in the test with P388 [14] is recorded as over 45%. The compound also had a Weight change in the test on P388 [16] of 0.63 g mouse-1.
In the test with L1210 [17], `Nc1ccn([C@@H]2O[C@H](CO)[C@@H](O)[C@@H]2O)c(=O)n1` [CYTARABINE] came in with an Optimal dose of 100 mg. The Range with L1210 [18] amounted to 11. Further, the Active dose range in the test with L1210 [19] is 5 mg/kg/day. The half-maximal inhibitory concentration (IC50) (commonly the concentration that inhibits the measured activity by half) in test [20] is 34 µM; in [22], over 100 µM. This compound also returned a Weight change in the test with P388 [21] of -3.62 g mouse-1. Further, the median survival time in the test with L1210 [23] was 16 days.
